Test results taken from PMC12796350 (Scientific Reports, 2025).
Read-outs that look alike come from different tables or passages of the source.

Tests used:
[1] = tested on: HTB-140 (human melanoma) cells; test: MTT cytotoxicity assay, HTB-140; format: cell-based; conditions: for IC50: 72 h, read-out: IC50 HTB-140; for SI HTB-140 (Selectivity Index): SI = IC50 for normal cell line (HaCaT)/IC50 cancer cell line
How it was run: (§1)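 Cells were seeded in 96-well plates at 1 × 10^4 per well in DMEM with 2% FBS and exposed 72 h to a range of test-compound concentrations. MTT (0.5 mg/mL) was added for 4 h, and formazan was dissolved in 0.04 M HCl/isopropanol. A570 was read relative to untreated control. […] SI = IC50 in HaCaT keratinocytes / IC50 in the cancer line. Mean SD.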

[2] = tested on: A549 (human lung adenocarcinoma) cells; test: MTT cytotoxicity assay, A549; format: cell-based; conditions: for IC50: read-out: IC50 A549; for SI A549 (Selectivity Index): SI = IC50 for normal cell line (HaCaT)/IC50 cancer cell line
How it was run: as §1

[3] = tested on: HeLa (human cervical cancer) cells; test: MTT cytotoxicity assay, HeLa; format: cell-based; conditions: for IC50: 72 h, read-out: IC50 HeLa; for SI HeLa (Selectivity Index): SI = IC50 for normal cell line (HaCaT)/IC50 cancer cell line
How it was run: as §1

[4] = tested on: SW620 (human colorectal cancer) cells; test: MTT cytotoxicity assay, SW620; format: cell-based; conditions: for SI SW620 (Selectivity Index): SI = IC50 for normal cell line (HaCaT)/IC50 cancer cell line
How it was run: as §1

[5] = tested on: HaCaT (immortalized human keratinocytes); test: MTT cytotoxicity assay, HaCaT normal cells; format: cell-based; conditions: 72 h, read-out: IC50 HaCaT (normal cells)
A549 cells = test: Apoptosis, Annexin V-FITC/7-AAD flow cytometry, A549; format: cell-based, human; conditions: for cells in late apoptosis or necrosis: A549, IC50 concentration, 72 h
How it was run: (§2)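 Human HTB-140, A549, HeLa, SW620 or HaCaT cells were grown in DMEM with 2% FBS at 1 × 10^4 cells per well and preincubated 72 h with test compound. Camptothecin, 4 µM for 4 h, served as the positive control. Cells were dual-stained with Annexin V-FITC and 7-AAD, and 10,000 cells were analysed by flow cytometry. Annexin+/7-AAD− cells counted as early apoptotic; Annexin+/7-AAD+ as late apoptotic or necrotic.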

[6] = tested on: interleukin-6 (IL-6) release, HTB-140 cells; test: IL-6 level by ELISA, HTB-140; format: cell-based, human; conditions: HTB-140, IC50 dose, 72 h
How it was run: (§3)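 Cells were seeded at 1 × 10^4 per well in DMEM with 2% FBS and exposed to test compound for 72 h. IL-6 in the culture supernatant was measured with a commercial ELISA kit and compared with untreated control. Data are mean ± SD from three independent experiments, each run in triplicate, compared by Student's t-test.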

[7] = tested on: interleukin-6 (IL-6) release, SW620 cells; test: IL-6 level by ELISA, SW620; format: cell-based, human; conditions: SW620, IC50 dose, 72 h
How it was run: as §3

HTB-140 cells [8] = test: LDH release assay, HTB-140; format: cell-based, human; conditions: 25 µM, 72 h
HaCaT cells [9] = test: LDH release assay, HaCaT; format: cell-based, human; conditions: 25 µM, 72 h
HTB-140 cells [10] = test: Apoptosis, Annexin V-FITC/7-AAD flow cytometry, HTB-140; format: cell-based, human
How it was run: as §2

[11] = tested on: interleukin-6 (IL-6) release, A549 cells; test: IL-6 level by ELISA, A549; format: cell-based, human; conditions: A549, IC50 dose, 72 h
How it was run: as §3

[12] = tested on: interleukin-6 (IL-6) release, HeLa cells; test: IL-6 level by ELISA, HeLa; format: cell-based, human; conditions: IC50 dose, 72 h
How it was run: as §3

HeLa cells = test: Apoptosis, Annexin V-FITC/7-AAD flow cytometry, HeLa; format: cell-based, human; conditions: 4 µM, 4 h
How it was run: as §2

HaCaT cells [13] = test: Apoptosis, Annexin V-FITC/7-AAD flow cytometry, HaCaT; format: cell-based, human; conditions: 4 µM, 4 h
How it was run: as §2

SW620 cells = test: Apoptosis, Annexin V-FITC/7-AAD flow cytometry, SW620; format: cell-based, human; conditions: SW620, 4 µM, 4 h
How it was run: as §2

[14] = Homo sapiens, SW-620, 72 h, read-out: IC50 SW620, MTT, 72 h, mean SD
[15] = read-out: IC50 SW620, MTT, 72 h, mean SD
[16] = HTB-140, IC50 concentration, 72 h

| Compound | IC50 ([1]; Homo sapiens) | SI HTB-140 (Selectivity Index) [1] | IC50 ([2]; Homo sapiens, A549, 72 h) | SI A549 (Selectivity Index) [2] | IC50 ([3]; Homo sapiens, HeLa) | SI HeLa (Selectivity Index) [3] | IC50 [4, 14] | SI SW620 (Selectivity Index) [4] | IC50 ([5]; Homo sapiens, HaCaT) | other results |
| --- | --- | --- | --- | --- | --- | --- | --- | --- | --- | --- |
| CCc1cc(=O)c2c(OCC(O)CN3CCOCC3)c3ccoc3c(OC)c2o1 (stereo not shown) [Compound 9, 7-ethyl-9-methoxy-4-[2-hydroxy-3-(morpholin-4-yl)propoxy]-5H-furo[3,2-g][1] benzopyran-5-one] | 23.4 ± 2.6 µM | 2.29 | 37.6 ± 7.3 µM | 1.43 | 29.5 ± 4.6 µM | 1.82 | 21.9 ± 4.3 µM | 2.45 | 53.6 ± 7.3 µM |  |
| CCc1cc(=O)c2c(OCC(O)CNC(C)C)c3ccoc3c(OC)c2o1 (stereo not shown) [Compound 4, 7-ethyl-9-methoxy-4-{2-hydroxy-3-[(propan-2-yl)amino]propoxy}-5H-furo[3,2-g][1]benzopyran-5-one] | 18.2 ± 3.6 µM | 2.32 | 32.3 ± 7.9 µM | 1.31 | 27.4 ± 6.5 µM | 1.54 | 11.4 to 11.5 µM | 3.68 | 42.3 ± 7.9 µM | IC50 [4, 15]: 11.5 ± 6.6 µM; cells in late apoptosis or necrosis (A549 cells): 55.6%; reduction of IL-6 release vs control [6]: strongest effect; reduction of IL-6 secretion vs control [7]: around 50% |
| CCc1cc(=O)c2c(O)c3ccoc3c(O)c2o1 [Compound 1, 7-ethyl-4,9-dihydroxy-5 H-furo[3,2-g][1]benzopyran-5-one] | 30.4 ± 8.7 µM | 1.64 | 39.8 ± 7.9 µM | 1.25 | 41.5 ± 4.6 µM | 1.20 | 21.1 ± 4.4 µM | 2.36 | 49.8 ± 7.9 µM |  |
| CCc1cc(=O)c2c(OCC(O)CN3CCCCC3)c3ccoc3c(OC)c2o1 (stereo not shown) [Compound 7, 7-ethyl-9-methoxy-4-[2-hydroxy-3-(piperidin-1-yl)propoxy]-5H-furo[3,2-g][1] benzopyran-5-one] | 32.5 ± 4.1 µM | 1.60 | 35.2 ± 6.3 µM | 1.47 | 32.3 ± 3.8 µM | 1.61 | 28.6 ± 5.5 µM | 1.81 | 51.9 ± 6.3 µM |  |
| CCc1cc(=O)c2c(O)c3ccoc3c(OC)c2o1 [Compound 2, 7-ethyl-4-hydroxy-9-methoxy-5H-furo[3,2-g][1]benzopyran-5-one] | 29.4 ± 3.4 µM | 1.58 | 36.5 ± 6.5 µM | 1.27 | 29.2 ± 3.9 µM | 1.59 | 17.4 ± 3.5 µM | 2.67 | 46.5 ± 8.5 µM | LDH release (HTB-140 cells [8]): 30.4%; LDH release (HaCaT cells [9]): 13.5%; cells in early apoptosis (HTB-140 cells [10]; [16]): 19.5%; cells in late apoptosis or necrosis (HTB-140 cells [10]; [16]): 20.8%; cells in late apoptosis or necrosis (A549 cells): 63.2%; IL-6 release effect vs control [11]: 38% |
| CCc1cc(=O)c2c(OCC(O)CNC(C)(C)C)c3ccoc3c(OC)c2o1 (stereo not shown) [Compound 8, 7-ethyl-9-methoxy-4-[3-(tert-butylamino)-2-hydroxypropoxy]-5H-furo[3,2-g][1] benzopyran-5-one] | 31.3 ± 2.6 µM | 1.47 | 38.4 ± 7.3 µM | 1.20 | 33.4 ± 4.6 µM | 1.38 | 26.3 ± 4.3 µM | 1.75 | 46.1 ± 7.3 µM |  |
| CCc1cc(=O)c2c(OCC(O)CN3CCC(C)CC3)c3ccoc3c(OC)c2o1 (stereo not shown) [Compound 5, 7-ethyl-9-methoxy-4-[2-hydroxy-3-(4-methylpiperidin-1-yl)propoxy]-5H-furo[3,2-g][1]benzopyran-5-one] | 29.4 ± 4.9 µM | 1.49 | 43.8 ± 8.3 µM | 1.00 | 32.6 ± 3.7 µM | 1.34 | 26.3 ± 3.3 µM | 1.67 | 43.8 ± 8.3 µM |  |
| CCc1cc(=O)c2c(OCC(O)CN(CC)CC)c3ccoc3c(OC)c2o1 (stereo not shown) [Compound 3, 7-ethyl-9-methoxy-4-[3-(diethylamino)-2-hydroxypropoxy]-5H-furo[3,2-g][1] benzopyran-5-one] | 30.1 ± 4.7 µM | 1.44 | 33.6 ± 4.1 µM | 1.29 | 34.2 ± 4.9 µM | 1.27 | 12.7 ± 5.1 µM | 3.41 | 43.3 ± 9.1 µM | inhibition of IL-6 release vs control [12]: 48% |
| N.N.[Cl][Pt][Cl] [Ref 1, cisplatin, reference compound] |  |  |  |  |  |  |  |  |  | IC50 ([1]; MTT, mean SD): 1.4 ± 0.69 µM; IC50 ([2]; MTT, 72 h, mean SD): 2.7 ± 1.1 µM; IC50 ([3]; MTT, mean SD): 1.8 ± 0.74 µM; IC50 [4, 15]: 1.9 ± 0.9 µM; IC50 ([5]; MTT, mean SD): 2.8 ± 1.1 µM |
| COc1cccc2c1C(=O)c1c(O)c3c(c(O)c1C2=O)C[C@@](O)(C(=O)CO)C[C@@H]3O[C@H]1C[C@H](N)[C@H](O)[C@H](C)O1 [Ref 2, doxorubicin, reference compound] | 0.5 ± 0.21 µM |  | 0.9 ± 0.19 µM |  | 0.6 ± 0.14 µM |  | 0.7 ± 0.16 µM |  |  |  |
| CC[C@@]1(O)C(=O)OCc2c1cc1n(c2=O)Cc2cc3ccccc3nc2-1 [camptothecin] |  |  |  |  |  |  |  |  |  | apoptosis induction (positive control) (HTB-140 cells [10]; HTB-140, 4 µM, 4 h): induced apoptosis; apoptosis induction (positive control) (A549 cells; A549, 4 µM, 4 h): induced apoptosis; apoptosis induction (positive control) (HeLa cells): induced apoptosis; apoptosis induction (positive control) (HaCaT cells [13]): induced apoptosis; apoptosis induction (positive control) (SW620 cells): induced apoptosis |
